Laboratory results as given in ChEMBL document CHEMBL3826890, “Synthesis and properties of peptide nucleic acid labeled at the N-terminus with HiLyte Fluor 488 fluorescent dye” (Bioorg Med Chem, 2016).
Values belong to the compound of their own block, whether it stands above or below them.

Tests used:
[1] = Binding affinity to dsRNA (unknown origin) after 350 to 600 secs by isothermal titration calorimetry assay
[2] = Drug uptake in cytoplasm of human Caco2 cells at 1 uM after 24 hrs using HF488-labeled compound by lysotracker deep red/DAPI based fluorescence assay; type: ADME, cell-based; settings: caco-2, 24 h
Outline: (§1)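 Cells treated with 1 µM HF488-labeled PNA in Opti-MEM at 37 °C, 10% CO2, for 24 h. Acidic organelles then stained with LysoTracker Deep Red and nuclei with DAPI. Intracellular localization assessed by fluorescence microscopy.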

[3] = Drug uptake in cytoplasm of HEK293 cells at 1 uM after 24 hrs using HF488-labeled compound by lysotracker deep red/DAPI based fluorescence assay; type: ADME, cell-based; settings: human, hek293, 24 h; outline: as §1
[4] = Drug uptake in cytoplasm of human MDA-MB-231 cells at 1 uM after 24 hrs using HF488-labeled compound by lysotracker deep red/DAPI based fluorescence assay; type: ADME, cell-based; settings: mda-mb-231, 24 h; outline: as §1
[5] = Drug uptake in cytoplasm of human U87MG cells at 1 uM after 24 hrs using HF488-labeled compound by lysotracker deep red/DAPI based fluorescence assay; type: ADME, cell-based; settings: u-87mg atcc; outline: as §1
[6] = test system: HEK293; experiment: Fluorescence intensity in buffer at 1 uM at pH <7 at 25 degC after 12 hrs using FAM-labeled compound by fluorescence spectroscopy
[7] = test system: HEK293; experiment: Fluorescence intensity in buffer at 1 uM at pH 5 to 8 at 25 degC after 12 hrs using 6'-HF488-labeled compound by fluorescence spectroscopy; settings: pH 5, 12 h
[8] = test system: HEK293; experiment: Fluorescence intensity in buffer at 1 uM at pH 5 to 8 at 25 degC after 12 hrs using 5'-HF488-labeled compound by fluorescence spectroscopy; settings: pH 5, 12 h
[9] = test system: HEK293; experiment: Drug degradation in HEK293 cells assessed as photobleaching rate at 1 uM after 4 scans using FAM-labeled compound by DAPI staining-based laser scanning microscopic method; type: ADME, cell-based; settings: human, hek293, 1 µM
Outline: (§2)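 Live HEK293 cells incubated 12 h at 37 °C with 1 µM labeled PNA in Opti-MEM, then nuclei stained with DAPI. Laser scanning confocal images (63× objective) taken at 32-s intervals over 30 min, scan average 8. Photostability given as MFI of each scan divided by MFI of the first scan, as a percentage. Mean of three experiments.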

[10] = test system: HEK293; experiment: Drug degradation in HEK293 cells assessed as photobleaching rate at 1 uM after 12 scans using FAM-labeled compound by DAPI staining-based laser scanning microscopic method; type: ADME, cell-based; settings: human, hek293, 1 µM; outline: as §2
[11] = test system: HEK293; experiment: Drug uptake in HEK293 cells at 1 uM after 12 hrs using FAM-labeled compound by flow cytometric method; type: ADME, cell-based; settings: human, hek293, 12 h
Outline: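 HEK293 cells incubated 12 h at 37 °C with 1 µM labeled PNA in Opti-MEM. Cells harvested, resuspended in DPBS and analysed by flow cytometry.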

Kd [1]: 7.35 nM
Structure (SMILES): Cc1cn(CC(=O)N(CCNC(=O)CN(CCNC(=O)CN(CCNC(=O)CN(CCNC(=O)[C@@H](N)CCCCN)C(=O)Cc2ccc(N)nc2)C(=O)Cn2cc(C)c(=O)[nH]c2=O)C(=O)Cc2ccc(N)nc2)CC(=O)NCCN(CC(=O)NCCN(CC(=O)NCCN(CC(=O)NCCN(CC(=O)NCCN(CC(=O)N[C@H](CCCCN)C(=O)N[C@@H](CCCCN)C(=O)N[C@H](CCCCN)C(N)=O)C(=O)Cc2ccc(N)nc2)C(=O)Cc2ccc(N)nc2)C(=O)Cn2cc(C)c(=O)[nH]c2=O)C(=O)Cn2cc(C)c(=O)[nH]c2=O)C(=O)Cc2ccc(N)nc2)c(=O)[nH]c1=O

Drug uptake [2]: Active | Drug uptake [3]: Active | Drug uptake [4]: Active | Drug uptake [5]: Active
Structure (SMILES): Cc1cn(CC(=O)N(CCNC(=O)CN(CCNC(=O)CN(CCNC(=O)CN(CCNC(=O)[C@@H](N)CCCCN)C(=O)Cc2ccc(N)nc2)C(=O)Cn2cc(C)c(=O)[nH]c2=O)C(=O)Cc2ccc(N)nc2)CC(=O)NCCN(CC(=O)NCCN(CC(=O)NCCN(CC(=O)NCCN(CC(=O)NCCN(CC(=O)N[C@@H](CCCCN)C(=O)N[C@@H](CCCCN)C(=O)N[C@@H](CCCCN)C(N)=O)C(=O)Cc2ccc(N)nc2)C(=O)Cc2ccc(N)nc2)C(=O)Cn2cc(C)c(=O)[nH]c2=O)C(=O)Cn2cc(C)c(=O)[nH]c2=O)C(=O)Cc2ccc(N)nc2)c(=O)[nH]c1=O

Fluorescence intensity [6]: Not Active | Fluorescence intensity [7]: Active | Fluorescence intensity [8]: Active
Structure (SMILES): Cc1cn(CC(=O)N(CCNC(=O)CN(CCNC(=O)CN(CCNC(=O)CN(CCNC(=O)[C@H](CCCCN)NC(=O)COCCOCCNC(=O)COCCOCCN)C(=O)Cn2ccc(N)nc2=O)C(=O)Cn2cc(C)c(=O)[nH]c2=O)C(=O)Cn2ccc(N)nc2=O)CC(=O)NCCN(CC(=O)NCCN(CC(=O)NCCN(CC(=O)NCCN(CC(=O)NCCN(CC(=O)N[C@@H](CCCCN)C(=O)N[C@@H](CCCCN)C(=O)N[C@@H](CCCCN)C(N)=O)C(=O)Cn2ccc(N)nc2=O)C(=O)Cn2ccc(N)nc2=O)C(=O)Cn2cc(C)c(=O)[nH]c2=O)C(=O)Cn2cc(C)c(=O)[nH]c2=O)C(=O)Cn2ccc(N)nc2=O)c(=O)[nH]c1=O

Drug degradation [9]: 20% | Drug degradation [10]: 50% | Drug uptake [11]: Active
Structure (SMILES): Cc1cn(CC(=O)N(CCNC(=O)CN(CCNC(=O)CN(CCNC(=O)CN(CCNC(=O)[C@H](CCCCN)NC(=O)COCCOCCNC(=O)COCCOCCNC(=O)[C@@H](N)CCCCN)C(=O)Cc2ccc(N)nc2)C(=O)Cn2cc(C)c(=O)[nH]c2=O)C(=O)Cc2ccc(N)nc2)CC(=O)NCCN(CC(=O)NCCN(CC(=O)NCCN(CC(=O)NCCN(CC(=O)NCCN(CC(=O)N[C@@H](CCCCN)C(=O)N[C@@H](CCCCN)C(=O)N[C@@H](CCCCN)C(N)=O)C(=O)Cc2ccc(N)nc2)C(=O)Cc2ccc(N)nc2)C(=O)Cn2cc(C)c(=O)[nH]c2=O)C(=O)Cn2cc(C)c(=O)[nH]c2=O)C(=O)Cc2ccc(N)nc2)c(=O)[nH]c1=O
